Results published in ChEMBL document CHEMBL1143019, “Hybrid molecules of estrone: new compounds with potential antibacterial, antifungal, and antiproliferative activities” (2007).

Experiments:
Lichtheimia corymbifera [1] = assay: Antifungal activity against Absidia corymbifera 272 after 48 hrs; type: functional
Method in brief: (§1)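 Modified NCCLS M27-A broth microdilution with clinical isolates subcultured on Sabouraud dextrose agar. Suspensions diluted 1:50 in RPMI 1640 to give a final inoculum of 0.5–2.5×10³ CFU/mL for yeasts or 0.5–5×10⁴ CFU/mL for molds. The RPMI had L-glutamine, no bicarbonate, and 0.165 M MOPS to pH 7.0. Twofold dilutions from 250 to 0.49. Plates held at 35 °C, humid, without agitation. MIC is the lowest concentration giving ≥80% inhibition versus drug-free control, read at 24 and 48 h.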

Trichophyton benhamiae [2] = assay: Antifungal activity against Trichophyton mentagrophytes 445 after 72 hrs; type: functional, Arthroderma benhamiae
Method in brief: (§2)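 Same modified M27-A microdilution with the mold inoculum of 0.5–5×10⁴ CFU/mL. Medium was RPMI 1640 with L-glutamine, no bicarbonate, and 0.165 M MOPS at pH 7.0. Twofold dilutions from 250 to 0.49. Incubated at 35 °C in a humid atmosphere.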

Trichophyton benhamiae [3] = assay: Antifungal activity against Trichophyton mentagrophytes 445 after 120 hrs; type: functional, Arthroderma benhamiae; method in brief: as §2
Trichosporon beigelii [4] = assay: Antifungal activity against Trichosporon beigelii 1188 after 48 hrs; type: functional; method in brief: as §1
Mycobacterium avium [5] = assay: Antimicrobial activity against Mycobacterium avium My 330/88 after 21 days; type: functional; settings: 504 h
Candida albicans [6] = assay: Antifungal activity against Candida albicans ATCC 44859 after 24 hrs; type: functional; settings: ATCC 44859, 24 h; method in brief: as §1
Aspergillus fumigatus [7] = assay: Antifungal activity against Aspergillus fumigatus 231 after 24 hrs; type: functional; method in brief: as §1
Mycobacterium kansasii [8] = assay: Antimicrobial activity against Mycobacterium kansasii My 235/80 after 21 days; type: functional; settings: 504 h
Method in brief: (§3)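 Run in Šula semisynthetic liquid medium containing bovine serum. Compounds added as DMSO solutions at final concentrations of […]. Each strain was also inoculated onto Löwenstein–Jensen medium to control inoculum sterility and growth.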

Candida albicans [9] = assay: Antifungal activity against Candida albicans ATCC 44859 after 48 hrs; type: functional; settings: ATCC 44859, 48 h; method in brief: as §1
Mycobacterium kansasii [10] = assay: Antimicrobial activity against Mycobacterium kansasii My 6509/96 after 14 days; type: functional; settings: 336 h; method in brief: as §3
Mycobacterium kansasii [11] = assay: Antimicrobial activity against Mycobacterium kansasii My 235/80 after 14 days; type: functional; settings: 336 h; method in brief: as §3
K562 = assay: Antiproliferative activity against human K562 cells after 72 hrs; type: functional; settings: K562, 72 h
Method in brief: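 About 10,000 suspension cells per well in RPMI 1640 with 10% heat-inactivated FBS and penicillin/streptomycin, without HEPES. Exposed to 10 concentrations for 72 h at 37 °C in humidified 5% CO₂. Wells diluted 1:50 in CASYTON and counted electronically, each result the mean of three successive counts. GI50 is where the concentration–response curve crosses 50% of control cell count.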

Trichosporon beigelii [12] = assay: Antifungal activity against Trichosporon beigelii 1188 after 24 hrs; type: functional; method in brief: as §1
Pichia kudriavzevii [13] = assay: Antifungal activity against Candida krusei E28 after 48 hrs; type: functional; method in brief: as §1
[14] = test system: Mycobacterium tuberculosis; assay: Antimicrobial activity against Mycobacterium tuberculosis My 331/88 after 21 days; type: functional; settings: 504 h
Pichia kudriavzevii [15] = assay: Antifungal activity against Candida krusei E28 after 24 hrs; type: functional; method in brief: as §1
Candida tropicalis [16] = assay: Antifungal activity against Candida tropicalis 156 after 24 hrs; type: functional; method in brief: as §1
Candida tropicalis [17] = assay: Antifungal activity against Candida tropicalis 156 after 48 hrs; type: functional; method in brief: as §1
Mycobacterium kansasii [18] = assay: Antimicrobial activity against Mycobacterium kansasii My 6509/96 after 7 days; type: functional; settings: 168 h; method in brief: as §3
Mycobacterium avium [19] = assay: Antimicrobial activity against Mycobacterium avium My 330/88 after 14 days; type: functional; settings: 336 h
Nakaseomyces glabratus [20] = assay: Antifungal activity against Candida glabrata 20/I after 48 hrs; type: functional; method in brief: as §1
Mycobacterium kansasii [21] = assay: Antimicrobial activity against Mycobacterium kansasii My 235/80 after 7 days; type: functional; settings: 168 h; method in brief: as §3
HeLa = assay: Cytotoxicity against human HeLa cells after 72 hrs; type: functional; settings: for CC50: Homo sapiens, HeLa, 72 h
Method in brief: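 About 10,000 cells per well in RPMI 1640 were preincubated 48 h without compound. The 10 test concentrations were then applied onto the monolayers and incubated 72 h at 37 °C in humidified 5% CO₂. Monolayers fixed with glutaraldehyde, stained with 0.05% methylene blue, and eluted with 0.33 N HCl; optical density measured at 630 nm.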

L929 = assay: Antiproliferative activity against mouse L929 cells after 72 hrs; type: functional; settings: L929, 72 h
Method in brief: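 About 10,000 adherent cells per well in RPMI 1640 with 10% heat-inactivated FBS and penicillin/streptomycin, without HEPES. Exposed to 10 concentrations for 72 h at 37 °C in humidified 5% CO₂. Monolayers fixed with glutaraldehyde, stained 15 min with 0.05% methylene blue, and eluted with 0.33 N HCl; OD read at 630 nm. GI50 derived from dose–response curves relative to control.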

Mycobacterium kansasii [22] = assay: Antimicrobial activity against Mycobacterium kansasii My 6509/96 after 21 days; type: functional; settings: 504 h; method in brief: as §3
Nakaseomyces glabratus [23] = assay: Antifungal activity against Candida glabrata 20/I after 24 hrs; type: functional; method in brief: as §1
Aspergillus fumigatus [24] = assay: Antifungal activity against Aspergillus fumigatus 231 after 48 hrs; type: functional; method in brief: as §1
Lichtheimia corymbifera [25] = assay: Antifungal activity against Absidia corymbifera 272 after 24 hrs; type: functional; method in brief: as §1
[26] = test system: Mycobacterium tuberculosis; assay: Antimicrobial activity against Mycobacterium tuberculosis My 331/88 after 14 days; type: functional; settings: 336 h

Clc1ccc(-n2nnnc2SCc2ccccc2)cc1Cl
> 50 mg/L: GI50 (K562)
16 µM: MIC (Mycobacterium kansasii [11]) | MIC (Mycobacterium kansasii [18]) | MIC [26]
8 µM: MIC (Mycobacterium kansasii [21])
32 µM: MIC (Mycobacterium kansasii [8]) | MIC (Mycobacterium kansasii [10]) | MIC [14]
62.5 µM: MIC (Mycobacterium avium [19]) | MIC (Mycobacterium kansasii [22])
> 250 µM: MIC (Lichtheimia corymbifera [1]) | MIC (Trichosporon beigelii [4]) | MIC (Candida albicans [6]) | MIC (Candida albicans [9]) | MIC (Trichosporon beigelii [12]) | MIC (Pichia kudriavzevii [13]) | MIC (Pichia kudriavzevii [15]) | MIC (Candida tropicalis [16]) | MIC (Candida tropicalis [17]) | MIC (Nakaseomyces glabratus [20]) | MIC (Nakaseomyces glabratus [23]) | MIC (Aspergillus fumigatus [24]) | MIC (Lichtheimia corymbifera [25])
19.1 mg/L: GI50 (L929)
250 µM: MIC (Aspergillus fumigatus [7])
48.6 mg/L: CC50 (HeLa)
9.9 mg/L: CC10 (HeLa)
125 µM: MIC (Trichophyton benhamiae [2]) | MIC (Trichophyton benhamiae [3]) | MIC (Mycobacterium avium [5])

Cc1ccc(-n2nnnc2SCc2ccccc2)cc1
62.5 µM: MIC (Trichophyton benhamiae [3]) | MIC (Aspergillus fumigatus [7]) | MIC (Mycobacterium avium [19])
12.5 mg/L: GI50 (L929)
> 250 µM: MIC (Lichtheimia corymbifera [1]) | MIC (Trichosporon beigelii [4]) | MIC (Candida albicans [6]) | MIC (Candida albicans [9]) | MIC (Trichosporon beigelii [12]) | MIC (Pichia kudriavzevii [13]) | MIC (Pichia kudriavzevii [15]) | MIC (Candida tropicalis [16]) | MIC (Candida tropicalis [17]) | MIC (Nakaseomyces glabratus [20]) | MIC (Nakaseomyces glabratus [23]) | MIC (Lichtheimia corymbifera [25])
250 µM: MIC (Mycobacterium kansasii [8]) | MIC (Mycobacterium kansasii [22]) | MIC (Aspergillus fumigatus [24])
19.7 mg/L: CC50 (HeLa)
24.3 mg/L: GI50 (K562)
16 µM: MIC (Mycobacterium kansasii [18]) | MIC (Mycobacterium kansasii [21])
125 µM: MIC [14]
4 mg/L: CC10 (HeLa)
32 µM: MIC (Mycobacterium kansasii [10]) | MIC (Mycobacterium kansasii [11]) | MIC [26]
31.3 µM: MIC (Trichophyton benhamiae [2])

c1ccc(CSc2nnnn2-c2ccccc2)cc1
36.1 mg/L: GI50 (K562)
125 µM: MIC (Mycobacterium avium [5]) | MIC (Mycobacterium kansasii [8]) | MIC (Mycobacterium kansasii [22])
22.5 mg/L: GI50 (L929)
8.7 mg/L: CC10 (HeLa)
31.3 µM: MIC (Trichophyton benhamiae [2])
32 µM: MIC (Mycobacterium kansasii [10]) | MIC (Mycobacterium kansasii [11]) | MIC (Mycobacterium avium [19])
16 µM: MIC (Mycobacterium kansasii [18]) | MIC (Mycobacterium kansasii [21]) | MIC [26]
> 250 µM: MIC (Lichtheimia corymbifera [1]) | MIC (Trichosporon beigelii [4]) | MIC (Candida albicans [6]) | MIC (Aspergillus fumigatus [7]) | MIC (Candida albicans [9]) | MIC (Trichosporon beigelii [12]) | MIC (Pichia kudriavzevii [13]) | MIC (Pichia kudriavzevii [15]) | MIC (Candida tropicalis [16]) | MIC (Candida tropicalis [17]) | MIC (Nakaseomyces glabratus [20]) | MIC (Nakaseomyces glabratus [23]) | MIC (Aspergillus fumigatus [24]) | MIC (Lichtheimia corymbifera [25])
62.5 µM: MIC (Trichophyton benhamiae [3]) | MIC [14]
41.6 mg/L: CC50 (HeLa)

C[C@]12CC[C@@H]3c4ccc(OCCCCCCCBr)cc4CC[C@H]3[C@@H]1CCC2=O
16.3 mg/L: CC10 (HeLa)
> 125 µM: MIC (Lichtheimia corymbifera [1]) | MIC (Trichophyton benhamiae [2]) | MIC (Trichophyton benhamiae [3]) | MIC (Trichosporon beigelii [4]) | MIC (Candida albicans [6]) | MIC (Aspergillus fumigatus [7]) | MIC (Candida albicans [9]) | MIC (Trichosporon beigelii [12]) | MIC (Pichia kudriavzevii [13]) | MIC (Pichia kudriavzevii [15]) | MIC (Candida tropicalis [16]) | MIC (Candida tropicalis [17]) | MIC (Nakaseomyces glabratus [20]) | MIC (Nakaseomyces glabratus [23]) | MIC (Aspergillus fumigatus [24]) | MIC (Lichtheimia corymbifera [25])
49.9 mg/L: GI50 (L929)
62.5 µM: MIC (Mycobacterium kansasii [10]) | MIC (Mycobacterium kansasii [18]) | MIC (Mycobacterium kansasii [21])
16 µM: MIC (Mycobacterium avium [19])
32 µM: MIC (Mycobacterium avium [5]) | MIC [26]
13.1 mg/L: GI50 (K562)
> 50 mg/L: CC50 (HeLa)

C[C@]12CC[C@@H]3c4ccc(OCCCCCCCSc5nnnn5-c5ccc(Cl)c(Cl)c5)cc4CC[C@H]3[C@@H]1CCC2=O
250 µM: MIC (Aspergillus fumigatus [7])
> 500 µM: MIC (Mycobacterium kansasii [8]) | MIC (Mycobacterium kansasii [11]) | MIC [14] | MIC (Mycobacterium kansasii [22])
> 250 µM: MIC (Lichtheimia corymbifera [1]) | MIC (Trichophyton benhamiae [2]) | MIC (Trichophyton benhamiae [3]) | MIC (Trichosporon beigelii [4]) | MIC (Candida albicans [6]) | MIC (Candida albicans [9]) | MIC (Trichosporon beigelii [12]) | MIC (Pichia kudriavzevii [13]) | MIC (Pichia kudriavzevii [15]) | MIC (Candida tropicalis [16]) | MIC (Candida tropicalis [17]) | MIC (Nakaseomyces glabratus [20]) | MIC (Nakaseomyces glabratus [23]) | MIC (Aspergillus fumigatus [24]) | MIC (Lichtheimia corymbifera [25])
50 mg/L: CC10 (HeLa)
> 50 mg/L: GI50 (K562) | CC50 (HeLa) | GI50 (L929)

C[C@]12CC[C@@H]3c4ccc(OCCCCCCCSc5nnnn5-c5ccccc5)cc4CC[C@H]3[C@@H]1CCC2=O
> 50 mg/L: GI50 (K562) | CC50 (HeLa) | GI50 (L929)
20.3 mg/L: CC10 (HeLa)
> 500 µM: MIC (Mycobacterium kansasii [8]) | MIC (Mycobacterium kansasii [11]) | MIC [14] | MIC (Mycobacterium kansasii [22]) | MIC [26]
> 250 µM: MIC (Lichtheimia corymbifera [1]) | MIC (Trichophyton benhamiae [2]) | MIC (Trichophyton benhamiae [3]) | MIC (Trichosporon beigelii [4]) | MIC (Candida albicans [6]) | MIC (Candida albicans [9]) | MIC (Trichosporon beigelii [12]) | MIC (Pichia kudriavzevii [13]) | MIC (Pichia kudriavzevii [15]) | MIC (Candida tropicalis [16]) | MIC (Candida tropicalis [17]) | MIC (Nakaseomyces glabratus [20]) | MIC (Nakaseomyces glabratus [23]) | MIC (Aspergillus fumigatus [24]) | MIC (Lichtheimia corymbifera [25])
250 µM: MIC (Aspergillus fumigatus [7])
